The text below walks through data of ChEMBL document CHEMBL1129787, “Synthesis of potent cyclic hexapeptide NK-1 antagonists. Use of a minilibrary in transforming a peptidal somatostatin receptor ligand into an NK-1 receptor ligand via a polyvalent peptidomimetic” (J Med Chem, 1996).

Non-standard residues stand in square brackets, D forms with d. Residues, ends and D or L forms follow the SMILES beside them. Phe(4-F) = N[C@@H](Cc1ccc(F)cc1)C(=O)O; 1Nal = N[C@@H](Cc1cccc2ccccc12)C(=O)O

T1 sequence (P25103 whole entry): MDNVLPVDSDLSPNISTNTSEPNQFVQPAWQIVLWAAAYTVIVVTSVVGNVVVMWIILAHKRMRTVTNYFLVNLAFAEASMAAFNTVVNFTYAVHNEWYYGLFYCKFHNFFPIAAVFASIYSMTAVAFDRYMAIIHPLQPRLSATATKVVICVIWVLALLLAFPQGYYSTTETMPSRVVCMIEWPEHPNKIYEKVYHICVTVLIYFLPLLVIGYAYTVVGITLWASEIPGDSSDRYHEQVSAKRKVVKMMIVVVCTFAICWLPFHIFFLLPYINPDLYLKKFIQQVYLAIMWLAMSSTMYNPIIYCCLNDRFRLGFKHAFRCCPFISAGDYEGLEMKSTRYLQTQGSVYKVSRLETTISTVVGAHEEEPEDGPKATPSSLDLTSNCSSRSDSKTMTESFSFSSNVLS

In the first assay the target is Beta-2 adrenergic receptor (Homo sapiens, UniProt P07550). The experiment in a line: Binding affinity towards cloned human Beta-2 adrenergic receptor.
Sequence of Beta-2 adrenergic receptor (P07550 whole entry): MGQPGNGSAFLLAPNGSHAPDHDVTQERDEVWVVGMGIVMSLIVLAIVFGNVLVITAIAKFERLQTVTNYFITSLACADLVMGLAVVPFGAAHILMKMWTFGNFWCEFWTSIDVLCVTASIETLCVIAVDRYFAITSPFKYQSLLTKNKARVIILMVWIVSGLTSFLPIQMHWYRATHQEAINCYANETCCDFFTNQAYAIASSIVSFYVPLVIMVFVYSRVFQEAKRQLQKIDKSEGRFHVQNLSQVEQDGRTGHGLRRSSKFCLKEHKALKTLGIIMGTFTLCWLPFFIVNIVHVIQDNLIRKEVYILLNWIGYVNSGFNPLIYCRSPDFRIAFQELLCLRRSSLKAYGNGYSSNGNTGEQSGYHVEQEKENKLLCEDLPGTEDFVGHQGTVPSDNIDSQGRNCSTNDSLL
Broadly, the IC50 is the concentration that gives 50% inhibition. A high value points to lower potency. In turn, `NCCCCCOC[C@H]1O[C@@H](OCCc2c[nH]c3ccccc23)[C@H](OCc2ccccc2)[C@@H](OCc2ccccc2)[C@@H]1OCc1ccccc1` showed a half-maximal inhibitory concentration (IC50) of 3000 nM. Same read-out and setting: then `NCCCCCOC[C@H]1O[C@@H](OCCc2c[nH]c3ccccc23)[C@H](OCc2ccccc2)C[C@@H]1OCc1ccccc1`, with 3000 nM.

For a further assay, the target named is Somatostatin receptor. As to the kind of experiment: Ability to inhibit binding of […]-CGP 23996 to somatostatin receptor on membranes from cerebral cortex. The assay is classed as tissue-based.
Consider `NCCCCCOC[C@H]1O[C@@H](OCCc2c[nH]c3ccccc23)[C@H](OCc2ccccc2)[C@@H](OCc2ccccc2)[C@@H]1OCc1ccccc1`, for which the IC50 came out at 5000 nM.

Another assay deals with T1, Substance-P receptor (Homo sapiens, UniProt P25103). The experiment in a line: Inhibition of Tachykinin receptor 1. The gist of the method:
(§1)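 NK-1 receptor inhibition assay. IC50 is reported in nM as the mean ± SD.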
`C[C@@H]1NC(=O)[C@@H]2CCCN2C(=O)[C@H](Cc2ccccc2)NC(=O)[C@H]([C@@H](C)O)NC(=O)[C@H](Cc2ccccc2)NC(=O)[C@@H](Cc2c[nH]c3ccccc23)NC1=O` registered an IC50 of 549 nM.

The compound `CC(C)C[C@@H]1NC(=O)[C@@H](Cc2c[nH]c3ccccc23)NC(=O)[C@H](Cc2ccccc2)NC(=O)[C@@H]2CCCN2C(=O)[C@H](Cc2ccccc2)NC(=O)[C@H]([C@@H](C)O)NC1=O` registered a concentration for half-maximal inhibition (IC50) of 2730 nM. Still for that read-out and setting: then `C[C@H](O)[C@@H]1NC(=O)[C@H](Cc2ccccc2)NC(=O)[C@@H](Cc2c[nH]c3ccccc23)NC(=O)[C@@H](Cc2ccccc2)NC(=O)[C@@H]2CCCN2C(=O)[C@H](Cc2ccccc2)NC1=O`, with 496 nM. The same measure, in the same setting: then `C[C@@H](O)[C@@H]1NC(=O)[C@H](Cc2ccc(F)cc2)NC(=O)[C@@H](Cc2c[nH]c3ccccc23)NC(=O)[C@H](Cc2cccc3ccccc23)NC(=O)[C@@H]2CCCN2C(=O)[C@H](Cc2ccccc2)NC1=O` (cyclo([1Nal][dW][Phe(4-F)]TFP)), with 2 nM; and `C[C@H](O)[C@@H]1NC(=O)[C@H](Cc2ccccc2)NC(=O)[C@@H](Cc2c[nH]c3ccccc23)NC(=O)[C@H](Cc2ccccc2)NC(=O)[C@@H]2CCCN2C(=O)[C@H](Cc2ccccc2)NC1=O`, with 95 nM.

For `C[C@@H](O)[C@@H]1NC(=O)[C@H](Cc2ccc(F)cc2)NC(=O)[C@@H](Cc2c[nH]c3ccccc23)NC(=O)[C@H](Cc2ccccc2)NC(=O)[C@@H]2CCCN2C(=O)[C@H](Cc2ccccc2)NC1=O` (cyclo(FPF[dW][Phe(4-F)]T)), 28 nM corresponded to half-maximal inhibition (IC50).

Turning to `CC(C)[C@@H]1NC(=O)[C@H](CCCCN)NC(=O)[C@@H](Cc2c[nH]c3ccccc23)NC(=O)[C@H](Cc2ccc(O)cc2)NC(=O)[C@H](C)N(C)C(=O)[C@H](Cc2ccccc2)NC1=O` [SEGLITIDE], the IC50 was more than 1000 nM.

As for `C[C@@H]1NC(=O)[C@@H](Cc2c[nH]c3ccccc23)NC(=O)[C@H](Cc2ccccc2)NC(=O)[C@@H]2CCCN2C(=O)[C@H](Cc2ccccc2)NC(=O)[C@H]([C@@H](C)O)NC1=O`, the concentration for half-maximal inhibition (IC50) amounted to 4090 nM. For the compound `C[C@@H](O)[C@@H]1NC(=O)[C@H](Cc2ccccc2)NC(=O)[C@@H](Cc2c[nH]c3ccccc23)NC(=O)[C@H](CC(=O)O)NC(=O)[C@@H]2CCCN2C(=O)[C@H](Cc2ccccc2)NC1=O` (cyclo(D[dW]FTFP)), the half-maximal inhibitory concentration (IC50) was 1390 nM. Same read-out and setting: in the case of `C[C@@H](O)[C@@H]1NC(=O)[C@H](Cc2ccccc2)NC(=O)[C@@H](Cc2c[nH]c3ccccc23)NC(=O)[C@H](Cc2cccc3ccccc23)NC(=O)[C@@H]2CCCN2C(=O)[C@H](Cc2ccccc2)NC1=O` (cyclo([1Nal][dW]FTFP)) it was 15 nM. Turning to `C[C@@H](O)[C@@H]1NC(=O)[C@H](Cc2ccc(O)cc2)NC(=O)[C@@H](Cc2c[nH]c3ccccc23)NC(=O)[C@H](Cc2ccccc2)NC(=O)[C@@H]2CCCN2C(=O)[C@H](Cc2ccccc2)NC1=O` (cyclo(FPF[dW]YT)), the half-inhibitory concentration (IC50) was determined as 1050 nM. On the same count and under the same terms, then `C[C@@H](O)[C@@H]1NC(=O)[C@H](Cc2ccccc2)NC(=O)[C@@H](Cc2c[nH]c3ccccc23)NC(=O)[C@H](CC2CCCCC2)NC(=O)[C@@H]2CCCN2C(=O)[C@H](Cc2ccccc2)NC1=O`, with 198 nM; and `C[C@@H](O)[C@@H]1NC(=O)[C@H](Cc2ccccc2)NC(=O)[C@@H](Cc2c[nH]c3ccccc23)NC(=O)[C@H](CCc2ccccc2)NC(=O)[C@@H]2CCCN2C(=O)[C@H](Cc2ccccc2)NC1=O`, with 85 nM. Same read-out and setting: then `C[C@@H](O)[C@@H]1NC(=O)[C@H](Cc2ccccc2)NC(=O)[C@@H](Cc2c[nH]c3ccccc23)NC(=O)[C@H](CO)NC(=O)[C@@H]2CCCN2C(=O)[C@H](Cc2ccccc2)NC1=O`, with 596 nM; and `C[C@@H](O)[C@@H]1NC(=O)[C@H](CCCCN)NC(=O)[C@@H](Cc2c[nH]c3ccccc23)NC(=O)[C@H](Cc2ccccc2)NC(=O)[C@@H]2CCCN2C(=O)[C@H](Cc2ccccc2)NC1=O` (cyclo(PF[dW]KTF)), with more than 1000 nM; and `COc1ccc(C[C@@H]2NC(=O)[C@@H](Cc3c[nH]c4ccccc34)NC(=O)[C@H](Cc3ccccc3)NC(=O)[C@@H]3CCCN3C(=O)[C@H](Cc3ccccc3)NC(=O)[C@H]([C@@H](C)O)NC2=O)cc1` (cyclo(FPF[dW]Y(Me)T)), with 59 nM.

In the next assay the target is T1, Substance-P receptor. The experiment in a line: Percent Inhibition against Tachykinin receptor 1 at 2 uM.
In general, inhibition refers to the relative decrease from the control value, in per cent. `C[C@@H](O)[C@@H]1NC(=O)[C@H](Cc2ccccc2)NC(=O)[C@@H](Cc2c[nH]c3ccccc23)NC(=O)[C@@H]2CCCN2C(=O)[C@@H]2CCCN2C(=O)[C@H](Cc2ccccc2)NC1=O` yielded an inhibition of 51%.

The target in another assay is T1, Substance-P receptor. The experiment in a line: Binding affinity towards Tachykinin receptor 1. The gist of the method: as §1
Turning to `CC(=O)NCCCCCOC[C@H]1O[C@@H](OCCc2c[nH]c3ccccc23)[C@H](OCc2ccccc2)[C@@H](OCc2ccccc2)[C@@H]1OCc1ccccc1`, the concentration for half-maximal inhibition (IC50) was determined as 60 nM. As for `NCCCCCOC[C@H]1O[C@@H](OCCc2c[nH]c3ccccc23)[C@H](OCc2ccccc2)C[C@@H]1OCc1ccccc1`, the IC50 was 180 nM.

Another assay deals with Somatostatin receptor. As to the kind of experiment: Ability to inhibit binding of […]-CGP 23996 to somatostatin receptor on membranes from pituitary.
In turn, `NCCCCCOC[C@H]1O[C@@H](OCCc2c[nH]c3ccccc23)[C@H](OCc2ccccc2)[C@@H](OCc2ccccc2)[C@@H]1OCc1ccccc1` gave a half-maximal inhibitory concentration (IC50) of 5000 nM.
